# Experimental data pooled from the literature.
# Protocols differ between the studies behind these lines.
# Target: Serine/threonine-protein kinase PAK 6 (PAK6, Homo sapiens, UniProt Q9NQU5)
SMILES,read-out,method,concentration,remaining binding [%]
F[C@@H]1CCN(c2nccc(-c3cnn4ncccc34)n2)C1,binding,,1 µM,100
CNC(=O)[C@@H]1CC[C@@H](n2c(-c3ccc4cnccc4c3)nc3ccc(C(=O)NCc4cccc(C(N)=O)c4)cc32)C1,binding,competition with immobilised ligand,1 µM,100
O=C(NCCCN1CCOCC1)c1ccc(Nc2nccc(-c3cc4ccccc4s3)n2)cc1,binding,competition with immobilised ligand,1 µM,90
N[C@@H]1CCN(c2nccc(-c3cnn4ncccc34)n2)C1,binding,,1 µM,100
CNC(=O)Nc1ccc2c(c1)CC[C@@]21OC(=O)N(CC(=O)N(Cc2ccc(F)cc2)[C@@H](C)C(F)(F)F)C1=O,cell-free assay,competition with immobilised ligand,1 µM,91
COc1ncc2cc3ccccc3nc2c1C#N,cell-free assay,competition with immobilised ligand,5 µM,94
C[C@H](c1ccnc(Nc2nc3ccc(-c4cc(N(C)C)ncn4)cc3[nH]2)c1)N1CCN(C(=O)CC(F)(F)F)CC1,cell-free assay,competition with immobilised ligand,0.1 µM,100
O=C(NCCCN1CCOCC1)c1ccc(Nc2ncc(Cl)c(-c3ccc(Cl)s3)n2)cc1,binding,competition with immobilised ligand,1 µM,74
c1cncc(-c2cccc(Nc3nccc(NC4CCCCC4)n3)c2)c1,binding,competition with immobilised ligand,10 µM,60
c1cnn2ncc(-c3ccnc(N4CCC45COC5)n3)c2c1,binding,,1 µM,81
O=C(NCC1CCOCC1)c1n[nH]cc1NC(=O)c1c(F)cccc1F,binding,competition with immobilised ligand,1 µM,86
Nc1ncc2c(n1)-c1c([nH]c3ccc(C#CC4CC4)cc13)CCCC2,binding,competition with immobilised ligand,1 µM,94
CCCCN(CCCC)C(=O)CN1C[C@@H](c2cc(OC)c3c(c2)OCO3)[C@H](C(=O)O)[C@H]1CC(C)(C)CCC,cell-free assay,competition with immobilised ligand,1 µM,100
CC1CCCN1c1nccc(-c2cnn3ncccc23)n1 (stereo not drawn),binding,,1 µM,100
O=C(c1ccc(Nc2nccc(-c3cc4ccccc4s3)n2)cc1)N1CCC(N2CCCC2)CC1,binding,competition with immobilised ligand,1 µM,100
CS(=O)(=O)N1CCCC(NC(=O)[C@H](CCC2CCCCC2)NC(=O)c2ccc(CNC(=O)c3cnc4ccccn34)cc2)C1 (stereo partly drawn),cell-free assay,competition with immobilised ligand,0.1 µM,100
C[C@H]1CCN(c2nccc(-c3cnn4ncccc34)n2)C1,binding,,1 µM,80
CN(C)C(=O)Cn1cc(-c2nc(C3(c4ccc(-c5cnc(N)nc5)cc4)CC3)no2)cn1,cell-free assay,competition with immobilised ligand,1 µM,100
CCN1CCN(Cc2ccc(C(=O)Nc3ccc(C)c(Oc4ccc5c(c4)CC(=O)N5)c3)cc2C(F)(F)F)CC1,binding,competition with immobilised ligand,1 µM,100
CN(C)c1ncc(F)c(-c2cnn3ncccc23)n1,binding,,1 µM,100
Cc1noc([C@H]2C[C@@H](c3ccc(C(F)(F)F)cc3)CN(C(=O)N3CCS(=O)(=O)C3)C2)n1,cell-free assay,competition with immobilised ligand,1 µM,100
